Results of several laboratories.
Compare with care: the assays were run in different laboratories.
Target: Mitogen-activated protein kinase 11 (MAPK11, Homo sapiens, UniProt Q15759)

`Cc1nn(C)cc1-c1nc2c(N3CCN(Cc4ccc(Cl)cc4)CC3)c(Cl)cnc2[nH]1` gave a remaining binding of 100% (binding; competition with immobilised ligand; 1 µM).
`Cn1cc(-c2cc(F)cc(N3CCn4c(cc5c4CCCC5)C3=O)c2CO)cc(Nc2ccc(N3CCN(C4COC4)CC3)cn2)c1=O` has an inhibition of 11% (enzyme activity; inhibitor; 0.1 µM).
`COc1ncccc1-c1cnn2ccc(N3CCN(C(=O)OC(C)C)CC3)nc12` has a remaining binding of 89% (binding; competition with immobilised ligand; 1 µM).
For `O=c1[nH]c2ccccc2n1C1CCN(Cc2ccc(-c3[nH]c4cc5ncnc5cc4nc3-c3ccccc3)cc2)CC1`, the remaining signal was 102% (cell-free assay; 0.5 µM).
`Cn1cc(-c2cccc(N3CCc4c(sc5c4CC(C)(C)C5)C3=O)c2CO)cc(Nc2ccncn2)c1=O` has an inhibition of 6% (enzyme activity; inhibitor; 1 µM).
For `Cn1cncc1[C@@](O)(COc1ccc(C#N)cc1-c1ccc(OC(F)(F)F)cc1)c1ccc(C#N)cc1`, the remaining binding was 96% (cell-free assay; competition with immobilised ligand; 1 µM).
`CC(C)(C)c1cc(C=C(C#N)C#N)cc(Br)c1O` has a remaining activity of 100% (enzyme activity; inhibitor; 0.5 µM).
The remaining binding of `Nc1ncc(-c2nc(N3CCOCC3)nc(N3CCOCC3)n2)c(C(F)F)n1` is reported as 98% (binding; competition with immobilised ligand; 10 µM).
